For 14 compounds, Activity and inhibition results are on record in ChEMBL document CHEMBL4196072, “Marliolide inhibits skin carcinogenesis by activating NRF2/ARE to induce heme oxygenase-1” (Eur J Med Chem, 2018).

The subject of data set [1] is HaCaT. Description: Cytotoxicity against human HaCaT cells assessed as reduction in cell viability at 10 uM after 24 hrs by MTT method. The class given is cell-based. Summed up:
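HaCaT cells were seeded at 30,000 per well and exposed to agent at 10 µM for 24 h. After a PBS wash, cells were incubated with MTT (5 mg/ml) for 4 h, lysed in DMSO, and absorbance was read at 560 nm.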
For orientation: Formazan colour is commonly taken as a measure of viable cells.

Data set [2] concerns the target Kelch-like ECH-associated protein 1 (Homo sapiens) (UniProt Q14145). Description: Binding affinity to Keap1 in human HaCaT cells assessed as induction of NRF2/ARE activation-mediated HO1 mRNA expression at 10 uM RT-PCR method. The class given is cell-based. Conditions: TDE = time-dependent effect. Summed up:
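HaCaT cells were treated at 10 µM (DMSO, 1/1000) for 4, 8 and 12 h. Total RNA was analysed by SYBR real-time RT-PCR with HO-1-specific primers. Cycling was 95 °C for 5 min; 40 cycles of 95 °C 10 s, 59 °C 10 s, 72 °C 20 s; then 95 °C 10 s.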

Data set [3] has the same target. Description: Binding affinity to Keap1 in human HaCaT cells assessed as induction of NRF2/ARE activation-mediated HO1 expression at 10 uM after 6 to 24 hrs by Western blot analysis. The class given is cell-based. Put shortly: (§1)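 HaCaT cells were grown in RPMI with 10% FBS and Pen/Strep and treated with agent from DMSO stock (1/1000 dilution), across concentrations for 24 h or over a time course. Cells were lysed in RIPA buffer and protein was measured by BCA. Equal amounts were separated by SDS-PAGE, blotted to PVDF, blocked in 5% milk/PBST, probed overnight at 4°C with HO-1 or NRF2 antibody, and detected by ECL. Actin served as loading control.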
For orientation: A western blot detects proteins with antibodies after separation by electrophoresis.

The target of data set [4] is Kelch-like ECH-associated protein 1 (Mus musculus) (UniProt Q9Z2X8). Description: Binding affinity to Keap1 in NRF2+/+ MEF assessed as induction of NRF2/ARE activation-mediated HO1 expression at 10 uM after 24 hrs by Western blot analysis. The class given is cell-based.
The test system of data set [5] is Mus musculus. As to the kind of experiment: Downregulation of 8-OH-G expression in skin lysates of DMBA/TPA-induced mouse skin carcinogenesis model at 10 umol administered topically 3 times per week up to 10 weeks with TPA starting from 1 week post DMBA treatment by immunofluorescence microscopic method. Type of data set: functional, organism-based. As to conditions: Zone of skin, Lysate. Summed up: (§2)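 Skin came from the two-stage DMBA/TPA model in hairless mice: DMBA 2 µmole once topically, then TPA 10 nmole ± agent 10 µmole three times weekly. At sacrifice, skin was formalin-fixed and paraffin-embedded. Sections were incubated overnight at 4°C with 8-OH-G or 4-HNE primary antibody, then probed with FITC-conjugated secondary antibody for fluorescence imaging.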

Data set [6] relates to Mus musculus. Description: Anti-carcinogenic effect in hairless mouse assessed as inhibition of number of DMBA/TPA-induced papilloma formation at 10 umol administered topically 3 times per week up to 10 weeks with TPA starting from 1 week post DMBA treatment. Type of data set: functional, organism-based. Summed up:
(§3)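 Male hairless mice (6 weeks old at purchase, acclimated one week) received a single topical dose of DMBA (2 µmole) or acetone vehicle in week 1. From week 2, the back was treated with TPA (10 nmole) alone or with test agent (10 µmole), three times per week. Papillomas were counted manually at the end of each week. At sacrifice, skin was formalin-fixed, paraffin-embedded and H/E-stained for phase-contrast imaging.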

Data set [7] deals with Mus musculus. Description: Upregulation of GCLC expression in skin lysates of mouse at 10 umole applied topically up to 24 hrs by Western blot analysis. As to conditions: Zone of skin, Lysate. The class given is functional, organism-based.
Data set [8] addresses Kelch-like ECH-associated protein 1 (Mus musculus) (UniProt Q9Z2X8). Description: Binding affinity to Keap1 in NRF2+/+ MEF assessed as induction of NRF2/ARE activation-mediated HO1 expression at 10 uM up to 8 hrs by RT-PCR method. Type of data set: cell-based.
Data set [9] concerns HaCaT. Description: Induction of apoptosis in human HaCaT cells assessed as increase in cleaved caspase-3 protein expression at 10 uM after 6 to 24 hrs by Western blot analysis. Type of data set: cell-based. Put shortly:
(§4)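 HaCaT cells were exposed to agent or etoposide for various times. RIPA lysates were analysed by SDS-PAGE and Western blot with cleaved caspase-3 and cleaved PARP antibodies, with ECL detection and actin as loading control.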

In data set [10] the target is Kelch-like ECH-associated protein 1 (Homo sapiens) (UniProt Q14145). Description: Binding affinity to Keap1 in human HaCaT cells assessed as induction of NRF2/ARE activation-mediated HO1 expression at 10 uM by Western blot analysis. Type of data set: cell-based. As to conditions: TDE = time-dependent effect. Put shortly: as §1
Data set [11] shares this target. Description: Binding affinity to Keap1 in human HaCaT cells assessed as activation of NRF2 by measuring nuclear translocation of NRF2 at 10 uM after 6 to 12 hrs by immunofluorescence assay. The class given is cell-based. Put shortly: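 Confluent HaCaT cells on glass were exposed to agent for 6 h and 12 h, blocked with 1% BSA for 30 min, and fixed with paraformaldehyde. They were incubated overnight at 4°C with NRF2 antibody, then with FITC-conjugated secondary antibody, and imaged by confocal microscopy.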

The subject of data set [12] is HaCaT. Description: Induction of apoptosis in human HaCaT cells assessed as increase in cleaved PARP protein expression at 10 uM after 6 to 24 hrs by Western blot analysis. Type of data set: cell-based. Put shortly: as §4
Data set [13] relates to Mus musculus. Description: Upregulation of NRF2 expression in skin lysates of mouse at 10 umole applied topically up to 24 hrs by Western blot analysis. Type of data set: functional, organism-based. As to conditions: Zone of skin, Lysate.
Data set [14] concerns Mus musculus. As to the kind of experiment: Anti-carcinogenic effect in hairless mouse assessed as inhibition of incidence of DMBA/TPA-induced papilloma formation at 10 umol administered topically 3 times per week up to 10 weeks with TPA starting from 1 week post DMBA treatment. Type of data set: functional, organism-based. Put shortly:
as §3

For data set [15], the system named is Mus musculus. As to the kind of experiment: Anti-carcinogenic effect in hairless mouse assessed as inhibition of DMBA/TPA-induced papilloma growth at 10 umol administered topically 3 times per week up to 10 weeks with TPA starting from 1 week post DMBA treatment by hematoxylin/eosin staining based phase-contrast microscopic method. Type of data set: functional, organism-based. Put shortly:
as §3

Data set [16] addresses Kelch-like ECH-associated protein 1 (Mus musculus) (UniProt Q9Z2X8). As to the kind of experiment: Binding affinity to Keap1 in NRF2-/- MEF assessed as induction of NRF2/ARE activation-mediated HO1 expression at 10 uM up to 8 hrs by RT-PCR method. Type of data set: cell-based.
Data set [17] relates to Mus musculus. As to the kind of experiment: Upregulation of HO-1 expression in skin lysates of mouse at 10 umole applied topically up to 24 hrs by Western blot analysis. Conditions: Zone of skin, Lysate. Type of data set: functional, organism-based.
The test system of data set [18] is HaCaT. As to the kind of experiment: Cell cycle arrest in human HaCaT cells assessed as accumulation at G1/S phase at 10 uM after 24 hrs by propidium iodide staining based flow cytometry. Put shortly: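 HaCaT cells were exposed to agent for 24 h, with etoposide as positive control. Cells (1x10⁶ per group) were fixed in PBS/70% EtOH (3:7), washed, stained with propidium iodide (20 µg/ml), and G1/S distribution was measured by flow cytometry.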
On the technique in general: In flow cytometry, cells or beads pass a laser one at a time.

In data set [19] the test system is Mus musculus. As to the kind of experiment: Downregulation of 4-HNE expression in skin lysates of DMBA/TPA-induced mouse skin carcinogenesis model at 10 umol administered topically 3 times per week up to 10 weeks with TPA starting from 1 week post DMBA treatment by immunofluorescence microscopic method. Type of data set: functional, organism-based. Conditions: Zone of skin, Lysate. Summed up:
as §2

Data set [20] deals with Kelch-like ECH-associated protein 1 (Homo sapiens) (UniProt Q14145). As to the kind of experiment: Binding affinity to Keap1 in human HaCaT cells assessed as induction of NRF2/ARE activation-mediated HO1 expression at 1 to 10 uM after 24 hrs by Western blot analysis. The class given is cell-based. Summed up:
as §1

Data set [21] deals with HaCaT. As to the kind of experiment: Cytotoxicity against human HaCaT cells assessed as reduction in cell viability by measuring morphological changes at 10 uM after 24 hrs by phase contrast microscopic method. The class given is cell-based. Put shortly: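 HaCaT cells were exposed to agent or etoposide, and gross cell morphology was examined by phase-contrast microscopy.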

In data set [22] the target is Kelch-like ECH-associated protein 1 (Mus musculus) (UniProt Q9Z2X8). Description: Binding affinity to Keap1 in NRF2-/- MEF assessed as induction of HO1 expression at 10 uM after 24 hrs by Western blot analysis. The class given is cell-based.
The target of data set [23] is T1, Nuclear factor erythroid 2-related factor 2 (Homo sapiens) (UniProt Q16236).
T1 sequence (whole entry): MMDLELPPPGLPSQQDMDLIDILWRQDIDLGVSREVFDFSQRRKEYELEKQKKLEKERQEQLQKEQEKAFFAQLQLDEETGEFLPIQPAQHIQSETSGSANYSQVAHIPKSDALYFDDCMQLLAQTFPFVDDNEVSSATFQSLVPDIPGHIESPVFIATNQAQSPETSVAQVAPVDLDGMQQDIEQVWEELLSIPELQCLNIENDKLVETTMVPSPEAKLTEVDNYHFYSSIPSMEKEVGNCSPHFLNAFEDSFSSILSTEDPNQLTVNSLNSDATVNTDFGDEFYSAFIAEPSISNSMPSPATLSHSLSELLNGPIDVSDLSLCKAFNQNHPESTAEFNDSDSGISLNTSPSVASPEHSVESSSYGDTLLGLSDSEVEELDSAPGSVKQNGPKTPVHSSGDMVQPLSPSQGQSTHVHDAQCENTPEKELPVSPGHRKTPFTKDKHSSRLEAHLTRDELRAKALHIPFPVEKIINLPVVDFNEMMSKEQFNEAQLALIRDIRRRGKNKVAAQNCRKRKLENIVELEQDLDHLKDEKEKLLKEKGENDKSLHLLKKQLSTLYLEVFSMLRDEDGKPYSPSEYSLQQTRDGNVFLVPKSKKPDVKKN
Description: Binding affinity to NRF2 in human HaCaT cells at 10 nmol by immunoprecipitation assay. The class given is cell-based. Summed up: (§5)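 Lysate (800 µg) from confluent HaCaT cells in RIPA buffer was mixed with biotin or biotinylated agent (10 nmole each). Pull-down was done with streptavidin-agarose beads overnight at 4°C. Beads were washed in ice-cold PBS, and bound KEAP1 and NRF2 were detected by Western blot.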

The target of data set [24] is Kelch-like ECH-associated protein 1 (Homo sapiens) (UniProt Q14145). As to the kind of experiment: Binding affinity to Keap1 in human HaCaT cells at 10 nmol by immunoprecipitation assay. The class given is cell-based. Summed up: as §5

The source made the active and inactive calls. The rule behind the calls is not given here.

Chain of Kelch-like ECH-associated protein 1 (Homo sapiens) (Q14145 whole entry): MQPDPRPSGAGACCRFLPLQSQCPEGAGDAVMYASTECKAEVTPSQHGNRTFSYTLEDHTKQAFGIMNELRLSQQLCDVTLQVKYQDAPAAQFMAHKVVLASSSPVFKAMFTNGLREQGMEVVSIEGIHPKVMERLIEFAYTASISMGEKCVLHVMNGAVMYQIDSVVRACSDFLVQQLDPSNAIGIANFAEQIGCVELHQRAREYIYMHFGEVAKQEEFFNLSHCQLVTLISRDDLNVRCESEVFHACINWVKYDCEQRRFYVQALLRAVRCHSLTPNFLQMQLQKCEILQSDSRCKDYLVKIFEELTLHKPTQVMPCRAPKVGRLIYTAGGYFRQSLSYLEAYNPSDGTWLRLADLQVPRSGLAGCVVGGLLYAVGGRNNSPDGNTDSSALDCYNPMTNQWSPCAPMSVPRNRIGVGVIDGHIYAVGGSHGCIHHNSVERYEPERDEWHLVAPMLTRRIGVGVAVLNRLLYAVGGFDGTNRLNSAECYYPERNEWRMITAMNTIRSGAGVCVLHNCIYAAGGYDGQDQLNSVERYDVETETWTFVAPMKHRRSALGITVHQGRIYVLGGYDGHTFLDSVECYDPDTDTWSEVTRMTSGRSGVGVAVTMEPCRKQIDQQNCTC
Chain of Kelch-like ECH-associated protein 1 (Mus musculus) (Q9Z2X8 whole entry): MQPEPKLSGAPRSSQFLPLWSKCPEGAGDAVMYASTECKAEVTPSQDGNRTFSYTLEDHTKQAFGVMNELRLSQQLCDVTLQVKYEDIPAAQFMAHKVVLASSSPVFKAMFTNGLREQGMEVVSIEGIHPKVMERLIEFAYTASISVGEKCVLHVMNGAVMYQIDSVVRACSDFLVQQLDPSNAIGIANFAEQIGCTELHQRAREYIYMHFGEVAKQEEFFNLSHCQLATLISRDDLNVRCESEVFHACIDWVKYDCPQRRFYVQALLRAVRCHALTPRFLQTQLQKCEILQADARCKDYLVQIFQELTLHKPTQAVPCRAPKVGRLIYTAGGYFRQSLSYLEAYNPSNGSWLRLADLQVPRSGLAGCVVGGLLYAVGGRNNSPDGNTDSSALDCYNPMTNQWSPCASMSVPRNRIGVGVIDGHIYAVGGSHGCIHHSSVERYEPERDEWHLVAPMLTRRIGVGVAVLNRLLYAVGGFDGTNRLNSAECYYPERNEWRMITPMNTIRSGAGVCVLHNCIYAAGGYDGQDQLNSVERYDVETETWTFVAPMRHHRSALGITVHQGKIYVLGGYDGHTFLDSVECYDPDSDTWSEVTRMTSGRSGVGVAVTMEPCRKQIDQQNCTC

For the compound `CCCCCCCCCC/C=C1/C(=O)O[C@@H](C)[C@H]1O`, the figures for the Activity result (with HaCaT [1]; in data set [2]) were “Non-Toxic” and “Tde”, respectively. In addition, the outcome in data set [3] was Active.
As to `CCCCCCCCCCCCC/C=C1/C(=O)O[C@@H](C)[C@@H]1O`, the result in data set [3] was Active.
The same measure, in the same setting: the value for `CCCCCCCCCCCCC/C=C1/C(=O)O[C@@H](C)[C@H]1OC(=O)CC(C)C` was “inactive”; that for `CCC/C=C1/C(=O)O[C@@H](C)[C@H]1O` was “inactive”.
On to `CCCCCCCCCCC/C=C1/C(=O)O[C@@H](C)[C@H]1O`, for which the Activity entry in the data set on HaCaT [1] is “Non-Toxic”; in data set [2], “Tde”. The outcome in [3] was Active.
Regarding `CCCCCCCCCCCCC/C=C1\C(=O)O[C@@H](C)[C@H]1O`, the outcome in data set [3] was Active.
Same read-out and setting: the value for `CCCCCCCCCCCCCC[C@@H]1C[C@H](O)OC1=O` was “inactive”.
Take `CCCCCCCCCCCCC/C=C1\C[C@H](C)OC1=O`: the outcome in [3] was inactive.
As for `CCCCCCCCCCCCC/C=C1/C(=O)O[C@@H](C)[C@H]1O`, the outcome (in data set [4]; with Mus musculus [5]; in the data set on Mus musculus [7]; in data set [8]; in data set [11]; in the data set on Mus musculus [13]) was Active. Moreover, the result (with Mus musculus [17]; with Mus musculus [19]; in data set [20]) was Active. Moreover, the inhibition entry in the data set with Mus musculus [6], in the data set with Mus musculus [14] and in the data set with Mus musculus [15] was “Active” throughout. The Activity result in the data set with HaCaT [9] was “Non-Toxic”; in data set [10] it was “Tde”; in the data set with HaCaT [1], “Non-Toxic”; in the data set on HaCaT [12], “Non-Toxic”; with HaCaT [18], “Non-Toxic”; with HaCaT [21] it was “Non-Toxic”. In addition, the outcome in [16] and in [22] was inactive.
Take `CCCCCCCCCCCCCC[C@H]1C(=O)O[C@@H](O)[C@H]1O`: in data set [3], the outcome was inactive.
In the case of `CCCCCCCCC/C=C1/C(=O)O[C@@H](C)[C@H]1O`, the Activity entry was “Non-Toxic” in the data set with HaCaT [1] and “Tde” in data set [2]. Also, the result in data set [3] was Active.
As to `C[C@@H]1OC(=O)/C(=C/CCCCCCCCCCCCNC(=O)CCCC[C@@H]2SC[C@@H]3NC(=O)N[C@@H]32)[C@@H]1O`, the outcome in data set [23] was inactive. Also, the result in data set [24] was Active.
For the compound `CCCCCCCCCCCC/C=C1/C(=O)O[C@@H](C)[C@H]1O`, the result (in the data set on Mus musculus [7]; in the data set on Mus musculus [13]; in the data set on Mus musculus [17]; in [3]) was Active. Besides, the Activity entry in the data set with HaCaT [1] was “Non-Toxic”; in data set [2], “Tde”.
`CCCCC/C=C1/C(=O)O[C@@H](C)[C@H]1O`: the result in data set [3] was inactive.
